RGS4 pot: RGS4 potentiators or activators, primary screen, cell-based, HEK293 M3R inducible RGS4, calcium flux | carbachol calcium flux Fluo4; hits give low values | B-score at 10 µM | actives 0.92% (n = 310,000);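 active means B-score of the integrated calcium signal more than 4 SD below the library mean, with starting fluorescence not abnormally high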;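 further: negative B-score means reduced calcium response which marks RGS4 activation or potentiation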
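Material: M3R-expressing HEK293 line, RGS4 induced by doxycycline | Schedule: Overnight RGS4 induction, 30 min dye load 37 °C, 20 min compound RT | Measured by: Fluo4 fluorescence kinetic imaging of calcium | Read-out: Integrated calcium ratio converted to B score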
PHOSPHO1 inh: PubChem AID 1565 | actives 1.1% (n = 290,000) | inhibition, % at 13.3 µM | recombinant PHOSPHO1, absorbance phosphatase assay | Phosphoethanolamine/phosphocholine phosphatase (Homo sapiens), Q8TCT1; in the data active means inhibition above about 60%
Target sequence (Q8TCT1 whole entry, looked up): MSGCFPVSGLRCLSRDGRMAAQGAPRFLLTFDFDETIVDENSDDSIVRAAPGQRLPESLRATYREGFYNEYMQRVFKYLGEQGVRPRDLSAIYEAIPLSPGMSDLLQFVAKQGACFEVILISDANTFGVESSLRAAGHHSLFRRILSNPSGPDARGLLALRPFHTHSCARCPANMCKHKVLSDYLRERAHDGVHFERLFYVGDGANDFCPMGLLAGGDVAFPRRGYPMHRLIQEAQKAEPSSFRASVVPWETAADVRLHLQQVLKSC
MrgX1 antag: antagonists of human MrgX1 receptor, primary screen, HEK293 cells, Fluo-4 calcium flux; B-score at 10 µM; AID 588676, 2011; Mas-related G-protein coupled receptor member X1 (Homo sapiens), Q96LB2; actives 1.3% (n = 310,000); BAM8-22 antagonism; hits give low values;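 active means calcium-response B-score plate-corrected more than 3 library SD below zero, starting fluorescence within 5 deviations, no agonist response on first addition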;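 further: peak minus trough fluorescence over baseline after final BAM8-22 challenge near maximal dose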
RGS4 block: RGS4 inhibitors, primary screen, cell-based, HEK293 M3R inducible RGS4, calcium flux; Regulator of G-protein signaling 4 (Homo sapiens), P49798; Fluo-4 calcium flux; hits give high values; triggered by carbachol at its EC20; B-score at 10 µM; actives 0.45% (n = 310,000);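 active means B-score, a plate-corrected calcium signal, over three deviations above library mean, with baseline fluorescence within five deviations of library mean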;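 further: RGS4 expression induced by doxycycline in cells with stable M3 receptor; B-score is computed from the integrated fluorescence ratio over baseline after carbachol; higher B-score means a larger calcium signal and so more RGS4 inhibition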
Target sequence (P49798 whole entry, looked up): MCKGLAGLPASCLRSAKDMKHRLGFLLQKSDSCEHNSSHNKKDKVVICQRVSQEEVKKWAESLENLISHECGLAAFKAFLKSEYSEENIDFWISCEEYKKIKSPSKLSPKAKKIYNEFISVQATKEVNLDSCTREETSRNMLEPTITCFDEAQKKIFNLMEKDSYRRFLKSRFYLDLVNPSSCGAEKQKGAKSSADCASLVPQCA
MrgX1 agonist: agonists of human MrgX1 receptor, primary screen, HEK293 cells, Fluo-4 calcium flux | B-score at 10 µM | Fluo-4 calcium fluorescence, agonist mode; hits give high values | Mas-related G-protein coupled receptor member X1 (Homo sapiens), Q96LB2 | actives 0.44% (n = 310,000);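 active means calcium response B-score plate-corrected fluorescence ratio at least 3 library SD, with starting fluorescence B-score inside 5 SD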
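Assay system: MrgX1-expressing HEK293 cells / Amount: fifteen thousand cells per well / Doses: test compound in the initial addition of three / Timing: cells plated overnight, dye loaded 0.5 h 37 °C, 0.5 h room temperature / Technique: kinetic calcium dye fluorescence, Fluo-4 NW / Control set: positive and negative controls per plate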
MrgX1 PAM: positive allosteric modulators of MrgX1, primary screen, HEK293 cells, Fluo-4 calcium flux | FDSS; hits give high values | B-score at 10 µM | actives 0.63% (n = 310,000) | AID 588675, 2011;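 active means plate-corrected calcium response at least 3 library SD above typical, normal starting fluorescence, not activating the receptor alone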;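 further: compound read alongside a low EC10 to EC30 dose of BAM8-22 agonist; peak minus trough fluorescence over baseline measured at the second addition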
RGS4 block valid: enhanced carbachol calcium response, M3R/RGS4 cells, RGS4 inhibitor project, cell-based, validation screen, HEK293 M3R/RGS4, calcium flux; actives 65% (n = 1,700); carbachol calcium Fluo-4 fluorescence; carbachol added at its EC20; 0 = buffer wells, 100 = carbachol control; calcium response, % at 10 µM; shares compounds with RGS4 block; AID 492999, 2010;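 active means duplicate-averaged calcium response above the buffer-only control mean plus 5 SD of those controls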;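 further: integrated fluorescence ratio F max minus min over baseline F0; higher response in RGS4-induced cells means RGS4 inhibition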
M3R Ca ctr: carbachol calcium response in non-induced M3R cells, confirmation, counter-screen for RGS4 inhibitor project, cell-based, HEK293 M3R; carbachol calcium Fluo-4; submaximal (EC20) carbachol stimulus; buffer wells 0%, carbachol control wells 100%; activity (percent), % at 10 µM; AID 493000, 2010; shares compounds with RGS4 block; actives 20% (n = 1,900); call rule not given here;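 further: RGS4 induction absent so cells express M3R without RGS4; higher means more calcium signal and flags a non-specific hit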
M3R basal Ca ctr: second RGS4 inhibitor counter-screen in uninduced cells lacking carbachol. shares compounds with RGS4 block. HEK293 M3R/RGS4 non-induced, Fluo-4 calcium, no carbachol; normalised: buffer wells 0%, carbachol wells 100%. calcium response (agonist-mode artifact), % at 10 µM. actives 22% (n = 1,900). AID 493001;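 active means duplicate-averaged calcium rise in uninduced cells above buffer wells' mean plus 5 SD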
The depositor's hits bear a star; i = inactive; . = not tested or not shown. This is a sample that favours compounds with a hit; in the whole collection about 4.5% have one here.

SMILES	RGS4 pot	PHOSPHO1 inh	MrgX1 antag	RGS4 block	MrgX1 agonist	MrgX1 PAM	RGS4 block valid	M3R Ca ctr	M3R basal Ca ctr
CCCCNC(=O)C(=O)NC(C)CCc1ccccc1 (stereo not drawn)	i	-3	i	i	i	i	.	.	.
Cc1sc2nc3ccc(NCc4ccco4)nn3c(=O)c2c1C	i	31	i	8.3*	i	i	i	i	16%*
COc1ccc(C2=Nn3c(nnc3C3CCCCC3)SC2)cc1OC	i	0	i	11*	i	i	22%*	49%*	i
O=C(/C=C/c1cccc(O)c1)c1ccc(N2CCOCC2)cc1	i	28	i	i	i	i	.	.	.
Cc1ccc(N=Cc2ccc(O)cc2O)cc1F	i	39	i	10*	i	i	14%*	i	13%*
O=C(NCCCN1CCN(Cc2ccccc2)CC1)C1CCN(S(=O)(=O)N2CCC3(CC2)OCCO3)CC1	i	-17	i	i	i	i	.	.	.
COc1ccccc1CN=C1NC(=O)C(CC(=O)Nc2ccc(C(C)=O)cc2)S1 (stereo not drawn)	i	-10	i	i	i	i	i	i	i
CCn1nc(NS(=O)(=O)c2ccccc2)c2cc3cccc(C)c3nc21	i	-31	i	i	i	i	.	i	i
O=C(CC1Nc2cccc3cccc(c23)NC1=O)Nc1ccccc1 (stereo not drawn)	i	-12	i	i	i	i	.	i	i
O=C(Nc1cnc2ccccn2c1=O)c1ccc(Cl)cc1	i	24	i	4.8*	i	i	i	i	i
O=C(CCCOc1ccccc1)Nc1ccc(Cl)cn1	i	2	i	i	i	i	.	.	.
CCCOc1ccc(N2C(=O)CC(S/C(N)=N/N=C(\C)c3cccs3)C2=O)cc1 (stereo not drawn)	i	12	i	i	i	i	.	i	i
CCN1CCN(CCCNC(=O)c2ccc3c(=O)n(CCc4ccccc4)c(=O)[nH]c3c2)CC1	i	9	i	i	i	i	.	.	.
C=C1C(=O)O[C@@H]2[C@H]1[C@@H](OC(=O)/C(C)=C/C)C/C(C)=C\C(=O)/C=C(\C)[C@@H]2O	i	31	i	i	i	i	.	i	i
O=CN1CCCN(Cc2nc(-c3cccc(Cl)c3)no2)CC1	i	54	i	i	i	i	.	.	.
Cc1cccc(C)c1OCc1cc(C(=O)N2CCN(c3ccccc3)CC2C)no1 (stereo not drawn)	i	3	i	i	i	i	.	.	.
Cc1cc(N=Nc2ccccc2)c(NCC(O)C(O)C(O)CO)cc1C (stereo not drawn)	i	-26	i	9.6*	i	i	36%*	38%*	i
c1ccc(CCCN2CCOCC2)cc1	i	-14	i	i	i	i	.	.	.
COc1cc(C2c3c(-c4cc(Cl)c(C)cc4O)n[nH]c3C(=O)N2Cc2cccnc2)ccc1O (stereo not drawn)	i	9	i	i	i	i	.	i	i
